Activity calls are given as the source filed them. No cut-off for these calls is given here. Where only a bound is given, the exact number is not on record here.

Data set [1] deals with Nuclear receptor subfamily 1 group I member 2 (Homo sapiens, UniProt O75469). Kind of data set: Transactivation of human GAL4-fused PXR ligand binding domain expressed in […] cells at 10 uM after 12 to 14 hrs by dual-glo luciferase reporter gene assay. Type of data set: cell-based. Put shortly: (§1)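 HEK293T cells in DMEM/10% FCS, Opti-MEM before Lipofectamine LTX transfection with pFR-Luc reporter, pRL-SV40 and pFA-CMV GAL4–LBD plasmid. 5 h later compound in 0.1% DMSO, Opti-MEM, overnight (12−14 h). Dual luciferase; firefly/renilla ×1000 = RLU, fold over DMSO control; triplicates, ≥3 independent repeats.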

Data set [2] deals with T1, Bifunctional epoxide hydrolase 2 (Homo sapiens) (UniProt P34913).
T1 sequence (whole entry): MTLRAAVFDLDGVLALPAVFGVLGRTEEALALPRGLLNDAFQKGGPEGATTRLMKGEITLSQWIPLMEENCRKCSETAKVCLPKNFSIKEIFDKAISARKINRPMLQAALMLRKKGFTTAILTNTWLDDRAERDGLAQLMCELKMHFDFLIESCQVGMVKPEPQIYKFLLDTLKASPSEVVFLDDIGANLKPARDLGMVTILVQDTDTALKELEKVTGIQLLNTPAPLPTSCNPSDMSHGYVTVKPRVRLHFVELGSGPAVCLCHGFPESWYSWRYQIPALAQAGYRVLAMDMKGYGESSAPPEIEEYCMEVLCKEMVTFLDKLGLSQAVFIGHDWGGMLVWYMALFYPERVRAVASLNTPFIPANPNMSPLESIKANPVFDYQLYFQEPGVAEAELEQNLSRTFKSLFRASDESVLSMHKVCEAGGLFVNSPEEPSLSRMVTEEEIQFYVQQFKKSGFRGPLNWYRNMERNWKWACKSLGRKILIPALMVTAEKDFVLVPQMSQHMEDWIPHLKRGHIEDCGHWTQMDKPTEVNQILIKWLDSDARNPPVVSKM
Kind of data set: Inhibition of sEH in human HuT-78 cells assessed as reduction in Pam3CSK4-stimulated TNFalpha release preincubated for 24 hrs followed by Pam3CSK4 addition measured after 18 hrs by ELISA. Type of data set: cell-based. A digest of the protocol:
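HuT-78 cells in RPMI 1640 with 10% heat-inactivated FCS, 2.0 × 10^6 cells/well, exposed to compound (0.1% DMSO) for 24 h; medium then replaced with fresh compound plus Pam3CSK4 20 ng/mL for 18 h; supernatant TNFα measured by ELISA (absorbance 450 nm); each concentration repeated independently at least three times.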
In general terms: ELISA stands for enzyme-linked immunosorbent assay.

Data set [3] has as its system Liver. Kind of data set: Drug metabolism in Sprague-Dawley rat liver microsomes assessed as N-(2-chloro-4-(methylsulfonamido)benzyl)-4-(1-hydroxy-2-methylpropan-2-yl)benzamide formation at 10 uM preincubated with NADPH regenerating system for 5 mins followed by addition of liver microsomes by LC-MS/MS method. Type of data set: ADME, microsome.
Data set [4] relates to Liver. As to the kind of experiment: Drug metabolism in Sprague-Dawley rat liver microsomes assessed as N-(4-Amino-2-chlorobenzyl)-4-(tert-butyl)benzamide formation at 10 uM preincubated with NADPH regenerating system for 5 mins followed by addition of liver microsomes by LC-MS/MS method. Type of data set: ADME, microsome. For orientation: Liver microsomes are vesicles of endoplasmic reticulum, rich in cytochrome P450 enzymes.

A further data set deals with T2, Bile acid receptor (Homo sapiens, UniProt Q96RI1).
T2 sequence (Q96RI1 whole entry): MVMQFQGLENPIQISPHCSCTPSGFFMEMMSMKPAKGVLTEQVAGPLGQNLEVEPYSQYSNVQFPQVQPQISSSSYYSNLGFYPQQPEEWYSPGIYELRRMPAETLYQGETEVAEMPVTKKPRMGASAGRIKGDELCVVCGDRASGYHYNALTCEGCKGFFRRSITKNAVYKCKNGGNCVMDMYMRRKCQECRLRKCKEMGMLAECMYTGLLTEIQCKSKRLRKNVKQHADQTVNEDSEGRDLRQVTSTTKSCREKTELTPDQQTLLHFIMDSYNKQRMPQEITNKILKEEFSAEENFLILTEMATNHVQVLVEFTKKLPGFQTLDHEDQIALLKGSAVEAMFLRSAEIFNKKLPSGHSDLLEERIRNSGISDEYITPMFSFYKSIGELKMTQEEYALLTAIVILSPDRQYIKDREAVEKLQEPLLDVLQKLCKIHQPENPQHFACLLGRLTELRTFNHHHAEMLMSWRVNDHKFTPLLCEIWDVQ
As to the kind of experiment: Transactivation of FXR in human HepG2 cells assessed as CYP7A1 mRNA expression at 1 uM after 8 to 16 hrs by SYBR green based qRT-PCR analysis relative to DMSO control. Type of data set: ADME, cell-based. Put shortly:
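HepG2 cells incubated with test compound (0.1 and 1 μM) or 0.1% DMSO for 8 or 16 h, washed in cold PBS, RNA extracted; target mRNA by SYBR Green qRT-PCR, duplicate samples, ≥4 independent experiments; comparative ΔΔCt with GAPDH reference, vehicle set as 100%.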
On the technique in general: Real-time PCR tracks product formation cycle by cycle.

Data set [5] concerns Liver. Kind of data set: Drug metabolism in Sprague-Dawley rat liver microsomes assessed as 4-tert-butyl-N-(2-chloro-4-(methylsulfonamido)benzyl)-2-hydroxybenzamide formation at 10 uM preincubated with NADPH regenerating system for 5 mins followed by addition of liver microsomes by LC-MS/MS method. Type of data set: ADME, microsome.
Data set [6] concerns the target Oxysterols receptor LXR-alpha (Homo sapiens) (UniProt Q13133). Kind of data set: Transactivation of human GAL4-fused LXRalpha ligand binding domain expressed in […] cells at 10 uM after 12 to 14 hrs by dual-glo luciferase reporter gene assay. Type of data set: cell-based. A digest of the protocol:
as §1

Data set [7] addresses Peroxisome proliferator-activated receptor delta (Homo sapiens) (UniProt Q03181). Kind of data set: Transactivation of human GAL4-fused PPARdelta ligand binding domain expressed in […] cells at 10 uM after 12 to 14 hrs by dual-glo luciferase reporter gene assay. Type of data set: cell-based. A digest of the protocol:
as §1

A short description of data set [8]: Metabolic stability in Sprague-Dawley rat liver microsomes assessed as compound remaining at 10 uM after 60 mins by HPLC analysis. Conditions: read-out: Stability. Type of data set: ADME, microsome.
In data set [9] the target is T3, Bile acid receptor (Homo sapiens) (UniProt Q96RI1).
T3 sequence (whole entry): T2 sequence (Q96RI1 whole entry)
As to the kind of experiment: Transactivation of human FXR expressed in human HeLa cells co-expressing BSEP at 50 uM after 24 hrs by dual-glo luciferase reporter gene assay relative to GW4064. Type of data set: cell-based. Put shortly:
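HeLa cells in DMEM/10% FCS at 37 °C, 5% CO2; switched to 0.5% charcoal-stripped FCS before calcium phosphate co-transfection with pcDNA3-hFXR, pSG5-hRXR, BSEP promoter–firefly luciferase reporter and pRL-SV40 renilla. Compound in 0.1% DMSO, phenol red-free medium, 24 h.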

The target in data set [10] is Oxysterols receptor LXR-beta (Homo sapiens) (UniProt P55055). Kind of data set: Transactivation of human GAL4-fused LXRbeta ligand binding domain expressed in […] cells at 10 uM after 12 to 14 hrs by dual-glo luciferase reporter gene assay. Type of data set: cell-based. Put shortly:
as §1

Chain of Oxysterols receptor LXR-beta (Homo sapiens) (P55055 whole entry, the tested form may be a part): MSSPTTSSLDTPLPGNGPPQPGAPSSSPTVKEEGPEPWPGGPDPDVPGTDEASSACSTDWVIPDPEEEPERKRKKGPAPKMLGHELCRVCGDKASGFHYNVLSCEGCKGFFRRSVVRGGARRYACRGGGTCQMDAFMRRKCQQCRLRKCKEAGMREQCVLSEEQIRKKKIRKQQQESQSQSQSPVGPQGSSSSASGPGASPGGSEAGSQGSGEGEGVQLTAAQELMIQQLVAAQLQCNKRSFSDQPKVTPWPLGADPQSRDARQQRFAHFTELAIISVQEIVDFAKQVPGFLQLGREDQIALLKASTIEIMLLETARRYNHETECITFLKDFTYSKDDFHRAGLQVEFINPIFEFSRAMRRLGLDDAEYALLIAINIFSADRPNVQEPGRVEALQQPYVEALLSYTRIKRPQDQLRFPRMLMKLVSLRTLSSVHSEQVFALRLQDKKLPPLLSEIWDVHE
Chain of Peroxisome proliferator-activated receptor delta (Homo sapiens) (Q03181 whole entry, the tested form may be a part): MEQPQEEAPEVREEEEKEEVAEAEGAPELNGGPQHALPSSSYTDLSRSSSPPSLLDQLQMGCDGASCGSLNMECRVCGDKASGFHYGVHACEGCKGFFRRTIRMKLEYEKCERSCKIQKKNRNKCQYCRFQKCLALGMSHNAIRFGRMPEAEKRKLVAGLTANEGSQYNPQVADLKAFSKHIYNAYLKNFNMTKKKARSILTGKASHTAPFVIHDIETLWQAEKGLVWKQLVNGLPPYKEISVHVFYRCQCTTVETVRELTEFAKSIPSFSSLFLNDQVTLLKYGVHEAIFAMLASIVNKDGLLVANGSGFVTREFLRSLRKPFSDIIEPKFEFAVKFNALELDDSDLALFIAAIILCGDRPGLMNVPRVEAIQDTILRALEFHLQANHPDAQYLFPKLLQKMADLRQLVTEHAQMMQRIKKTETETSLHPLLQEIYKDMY
Chain of Nuclear receptor subfamily 1 group I member 2 (O75469 whole entry, the tested form may be a part): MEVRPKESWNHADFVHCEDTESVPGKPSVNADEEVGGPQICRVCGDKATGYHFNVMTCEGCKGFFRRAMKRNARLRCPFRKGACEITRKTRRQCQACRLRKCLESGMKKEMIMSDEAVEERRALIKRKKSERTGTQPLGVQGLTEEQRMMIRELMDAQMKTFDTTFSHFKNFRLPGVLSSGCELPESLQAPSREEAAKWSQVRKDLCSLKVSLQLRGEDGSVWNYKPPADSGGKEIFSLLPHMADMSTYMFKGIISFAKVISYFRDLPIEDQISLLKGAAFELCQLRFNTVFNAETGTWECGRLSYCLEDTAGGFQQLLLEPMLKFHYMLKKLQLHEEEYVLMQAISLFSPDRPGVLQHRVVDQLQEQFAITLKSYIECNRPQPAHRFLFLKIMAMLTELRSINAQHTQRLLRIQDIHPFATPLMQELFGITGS
Chain of Oxysterols receptor LXR-alpha (Homo sapiens) (Q13133 whole entry, the tested form may be a part): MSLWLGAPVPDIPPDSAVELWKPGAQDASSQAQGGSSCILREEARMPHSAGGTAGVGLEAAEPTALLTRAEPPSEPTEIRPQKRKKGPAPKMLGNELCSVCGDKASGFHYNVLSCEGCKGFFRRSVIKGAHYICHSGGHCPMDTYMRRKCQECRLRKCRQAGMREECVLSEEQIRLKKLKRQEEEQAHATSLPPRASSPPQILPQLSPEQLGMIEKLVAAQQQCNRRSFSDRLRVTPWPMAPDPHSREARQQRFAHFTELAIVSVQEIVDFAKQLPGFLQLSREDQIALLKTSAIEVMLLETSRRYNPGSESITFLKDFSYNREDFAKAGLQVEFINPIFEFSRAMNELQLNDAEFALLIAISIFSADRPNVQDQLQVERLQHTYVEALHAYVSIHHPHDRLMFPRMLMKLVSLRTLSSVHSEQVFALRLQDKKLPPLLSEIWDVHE

As usually defined, the Emax is the size of the effect at its maximum, as opposed to the concentration needed. With `CC(C)(C)c1ccc(C(=O)NCc2ccc(NS(C)(=O)=O)cc2Cl)cc1`, the Activity entry is given as “Not Active” in [1] and 52% at Bile acid receptor. The inhibition result in data set [2] is “Active”. The Drug metabolism result was “Metabolite_Detected” with Liver [3], “Metabolite_Detected” in the data set on Liver [4] and “Metabolite_Notdetected” in the data set on Liver [5]. The result in data set [6], in data set [7] and in [10] was inactive. Besides, the remaining at 1 h, 10 µM in data set [8] was greater than 50%. This compound had an Emax in data set [9] of 35%.

The values above are taken from ChEMBL document CHEMBL4017509, “A Dual Modulator of Farnesoid X Receptor and Soluble Epoxide Hydrolase To Counter Nonalcoholic Steatohepatitis” (J Med Chem, 2017).
